Measured values collected from several papers.
Protocols differ between the studies behind these lines.
Stromelysin-2: Stromelysin-2 (Homo sapiens, UniProt P09238)
FAP: Prolyl endopeptidase FAP (FAP, Homo sapiens, UniProt Q12884)
PSMB6: Proteasome subunit beta type-6 (PSMB6, Homo sapiens, UniProt P28072)
BMPR2: Bone morphogenetic protein receptor type-2 (BMPR2, Homo sapiens, UniProt Q13873)

Structure (SMILES)	target	assay	setting	endpoint	value
C#Cc1n[nH]c2c(-c3cn([C@@H](C)c4ccccn4)c(=O)[nH]c3=O)cc(F)cc12	Proto-oncogene tyrosine-protein kinase Src (SRC, Homo sapiens, UniProt P12931)	enzyme activity, inhibitor	0.1 µM	inhibition	12.9%
Oc1c(Br)cc(Br)cc1Oc1ccc(Br)cc1Br	Sulfotransferase 1E1 (SULT1E1, Homo sapiens, UniProt P49888)	enzyme activity, substrate		Km	8.87 µM
COc1ccc(S(=O)(=O)N(CC(=O)NO)CC(C)C)cc1	Stromelysin-2	enzyme activity, inhibitor	10 µM	inhibition	91%
C#Cc1n[nH]c2c(-c3cn([C@@H](C)c4ccccc4)c(=O)[nH]c3=O)cc(F)cc12	Cyclin-dependent kinase 9, with cyclin T1 (CDK9, Homo sapiens, UniProt P50750)	enzyme activity, inhibitor	0.1 µM	inhibition	-1.8%
CCOC(=O)c1ccc(OC(=O)CCCCCNC(=N)N)cc1	FAP	enzyme activity, inhibitor	10 µM	inhibition	29%
Nc1ncc(-c2nc(N3CCOCC3)nc(N3CCOCC3)n2)c(C(F)F)n1	5'-AMP-activated protein kinase catalytic subunit alpha-2 (PRKAA2, Homo sapiens, UniProt P54646)	cell-free assay, competition with immobilised ligand	10 µM	remaining binding	91%
N=C(N)c1ccc2cc(OC(=O)c3ccc(N=C(N)N)cc3)ccc2c1	Stromelysin-2	enzyme activity, inhibitor	10 µM	inhibition	0%
Cn1cc(-c2cc(F)cc(N3CCn4c(cc5c4CCCC5)C3=O)c2CO)cc(Nc2ccc(N3CCN(C4COC4)CC3)cn2)c1=O	Cyclin-dependent kinase 1, with cyclin B (CDK1, Homo sapiens, UniProt P06493)	enzyme activity, inhibitor	0.1 µM	inhibition	8%
CN(C)C(=O)COC(=O)Cc1ccc(OC(=O)c2ccc(NC(=N)N)cc2)cc1	FAP	enzyme activity, inhibitor	10 µM	inhibition	30%
Nc1ccc(-c2nsc(=O)o2)cc1	PSMB6	enzyme activity, inhibitor		kinact/KI	1.09 M⁻¹ s⁻¹
Cc1nn(C)cc1-c1nc2c(N3CCN(Cc4ccc(Cl)cc4)CC3)c(Cl)cnc2[nH]1	BMPR2	binding, competition with immobilised ligand	1 µM	remaining binding	100%
Nc1cccc(-c2nsc(=O)o2)c1	PSMB6	enzyme activity, inhibitor		kinact/KI	0.61 M⁻¹ s⁻¹
COc1ncccc1-c1cnn2ccc(N3CCN(C(=O)OC(C)C)CC3)nc12	BMPR2	binding, competition with immobilised ligand	1 µM	remaining binding	72%
Cn1cc(-c2cccc(N3CCc4c(sc5c4CC(C)(C)C5)C3=O)c2CO)cc(Nc2ccncn2)c1=O	Cyclin-dependent kinase 9, with cyclin K (CDK9, Homo sapiens, UniProt P50750)	enzyme activity, inhibitor	1 µM	inhibition	11%
N#C[C@@H]1CC(F)(F)CN1C(=O)CNC(=O)c1ccnc2ccccc12	FAP	enzyme activity, inhibitor	10 nM	inhibition	35%
